In ChEMBL document CHEMBL2010713, “Structure-activity relationship of a new series of reversible dual monoacylglycerol lipase/fatty acid amide hydrolase inhibitors” (J Med Chem, 2012):
The source made the active and inactive calls. The calls are words filed in the database; no cut-off is given here.

Assays:
[1] = target: T1, Monoglyceride lipase (Homo sapiens, UniProt Q99685); assay: Inhibition of human recombinant his-tagged MAGL expressed in Escherichia coli assessed as hydrolysis of 4-nitrophenyl acetate after 20 mins by microplate reader
T1 sequence (Q99685 whole entry): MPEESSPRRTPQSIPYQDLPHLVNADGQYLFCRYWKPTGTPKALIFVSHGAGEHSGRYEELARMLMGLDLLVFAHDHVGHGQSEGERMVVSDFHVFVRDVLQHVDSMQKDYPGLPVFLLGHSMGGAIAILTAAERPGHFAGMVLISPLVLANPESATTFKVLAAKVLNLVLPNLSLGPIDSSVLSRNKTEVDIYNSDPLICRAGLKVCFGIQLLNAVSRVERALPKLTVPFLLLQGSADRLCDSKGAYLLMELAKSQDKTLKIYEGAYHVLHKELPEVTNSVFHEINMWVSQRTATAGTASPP

[2] = target: T2, Monoglyceride lipase (Homo sapiens) (UniProt Q99685); assay: Inhibition of human recombinant his-tagged MAGL expressed in Escherichia coli assessed as hydrolysis of 4-nitrophenyl acetate at 10 uM after 20 mins by microplate reader
T2 sequence (whole entry): T1 sequence (Q99685 whole entry)

[3] = target: T3, Fatty-acid amide hydrolase 1 (Rattus norvegicus) (UniProt P97612); assay: Inhibition of rat brain membrane FAAH assessed as [3H]-anandamide hydrolysis at 100 uM after 10 mins by liquid scintillation spectroscopy
T3 sequence (whole entry): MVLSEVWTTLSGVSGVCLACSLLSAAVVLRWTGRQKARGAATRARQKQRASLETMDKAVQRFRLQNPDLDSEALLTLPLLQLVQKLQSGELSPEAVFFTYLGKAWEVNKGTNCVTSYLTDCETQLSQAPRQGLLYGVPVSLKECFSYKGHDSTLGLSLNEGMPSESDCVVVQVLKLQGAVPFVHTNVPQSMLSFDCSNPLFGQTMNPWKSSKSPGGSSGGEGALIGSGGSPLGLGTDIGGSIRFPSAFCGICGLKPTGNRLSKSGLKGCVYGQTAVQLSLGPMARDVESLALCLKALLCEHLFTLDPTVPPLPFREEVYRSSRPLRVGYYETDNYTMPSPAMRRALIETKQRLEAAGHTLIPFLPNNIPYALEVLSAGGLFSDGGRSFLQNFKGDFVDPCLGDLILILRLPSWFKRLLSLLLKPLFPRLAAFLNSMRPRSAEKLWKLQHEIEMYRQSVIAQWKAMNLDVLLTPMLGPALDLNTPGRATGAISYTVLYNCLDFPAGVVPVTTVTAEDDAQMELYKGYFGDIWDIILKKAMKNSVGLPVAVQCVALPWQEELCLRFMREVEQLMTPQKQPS
How it was run: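 Membrane fraction of rat cerebella (100000g pellet resuspended in 50 mM sodium phosphate pH 8.0), diluted in 10 mM Tris-HCl, 1 mM EDTA, pH 7.2, for initial-rate conditions. [3H]-anandamide, ethanolamine-labelled, final 0.5 μM, with fatty acid-free BSA. Aqueous-phase tritium measured by liquid scintillation; blanks lacked enzyme; activity as percent of solvent-carrier control. Highest concentration 100 μM; 3–10 independent experiments.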

[4] = target: Fatty-acid amide hydrolase 1 (Rattus norvegicus) (UniProt P97612); assay: Inhibition of rat brain membrane FAAH assessed as [3H]-anandamide hydrolysis after 10 mins by liquid scintillation spectroscopy
[5] = target: Monoglyceride lipase (Rattus norvegicus) (UniProt Q8R431); assay: Inhibition of rat brain cytosolic MAGL assessed as [3H]-2-oleoylglycerol hydrolysis after 10 mins by liquid scintillation spectroscopy
[6] = target: Monoglyceride lipase (Rattus norvegicus) (UniProt Q8R431); assay: Inhibition of rat brain cytosolic MAGL assessed as [3H]-2-oleoylglycerol hydrolysis at 100 uM after 10 mins by liquid scintillation spectroscopy; conditions: Cytosol
[7] = target: T4, Monoglyceride lipase (Rattus norvegicus) (UniProt Q8R431); assay: Inhibition of rat brain cytosolic MAGL assessed as [3H]-2-arachidonoyl glycerol hydrolysis at 100 uM after 10 mins by liquid scintillation spectroscopy
T4 sequence (whole entry): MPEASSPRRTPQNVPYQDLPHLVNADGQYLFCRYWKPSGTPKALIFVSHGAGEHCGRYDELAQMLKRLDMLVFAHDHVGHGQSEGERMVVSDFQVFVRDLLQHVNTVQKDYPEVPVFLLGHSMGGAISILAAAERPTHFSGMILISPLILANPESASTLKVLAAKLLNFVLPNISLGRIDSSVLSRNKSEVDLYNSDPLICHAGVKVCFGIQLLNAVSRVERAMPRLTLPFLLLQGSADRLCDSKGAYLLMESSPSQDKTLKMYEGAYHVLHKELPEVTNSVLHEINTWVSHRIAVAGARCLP

[8] = target: T4, Monoglyceride lipase (Rattus norvegicus); assay: Irreversible inhibition of rat brain cytosolic MAGL assessed as […] at 3 to 10 uM preincubated for 60 mins by liquid scintillation
[9] = target: T4, Monoglyceride lipase (Rattus norvegicus); assay: Irreversible inhibition of rat brain cytosolic MAGL assessed as […] at 0.1 to 1 uM preincubated for 60 mins by liquid scintillation
[10] = target: T4, Monoglyceride lipase (Rattus norvegicus); assay: Irreversible inhibition of rat brain cytosolic MAGL assessed as [3H]-2-arachidonoyl glycerol hydrolysis at 3 uM preincubated for 60 mins measured after dilution by liquid scintillation
[11] = target: T4, Monoglyceride lipase (Rattus norvegicus); assay: Irreversible inhibition of rat brain cytosolic MAGL assessed as [3H]-2-arachidonoyl glycerol hydrolysis at 3 uM preincubated for 60 mins followed by […] compound treated after dilution by liquid scintillation
[12] = target: T4, Monoglyceride lipase (Rattus norvegicus); assay: Irreversible inhibition of rat brain cytosolic MAGL assessed as [3H]-anandamide hydrolysis at 3 uM preincubated for 60 mins measured after dilution by liquid scintillation
[13] = target: T4, Monoglyceride lipase (Rattus norvegicus); assay: Irreversible inhibition of rat brain cytosolic MAGL assessed as [3H]-anandamide hydrolysis at 3 uM preincubated for 60 mins followed by […] compound treated after dilution by liquid scintillation
[14] = target: T1, Monoglyceride lipase; assay: Non-competitive inhibition of human recombinant MAGL assessed as 7-hydroxycoumarin level using umbelliferyl arachidonate as substrate by luminescence spectrophotometer
[15] = target: T4, Monoglyceride lipase (Rattus norvegicus); assay: Irreversible inhibition of rat brain cytosolic MAGL assessed as [3H]-2-arachidonoyl glycerol hydrolysis at 0.1 uM preincubated for 60 mins by liquid scintillation
[16] = target: T4, Monoglyceride lipase (Rattus norvegicus); conditions: 10 uM
[17] = target: T4, Monoglyceride lipase (Rattus norvegicus); conditions: 10 uM; remark: listed apart in the source
[18] = target: T4, Monoglyceride lipase (Rattus norvegicus); conditions: 10 uM; remark: listed apart in the source
[19] = target: T4, Monoglyceride lipase (Rattus norvegicus); conditions: 10 uM; remark: listed apart in the source
[20] = target: T2, Monoglyceride lipase (Homo sapiens)

Compound | IC50 [1] [µM] | inhibition [2] [%] | other results
O=C(CCCCCc1ccc(-c2ccccc2)cc1)OCC1CCCCO1 (racemic) | > 10 | 33 | 
O=C(OCC1CO1)c1ccc(CCc2ccccc2)cc1 (racemic) |  | < 10 | 
O=C(CCc1ccc(-c2ccccc2)cc1)OCC1CCCCO1 (racemic) | 1.6 |  | Imax [2]: 67%
O=C(CCCc1ccc(-c2ccccc2)cc1)OCC1CO1 (racemic) | 1.8 |  | Imax [2]: 86%
O=C(CCCc1ccc(Cc2ccccc2)cc1)OCC1CO1 (racemic) | > 10 | 29 | 
O=C(CCCCc1ccc(-c2ccccc2)cc1)OCC1CCCCO1 (racemic) | 12 |  | 
O=C(CCCc1ccc(-c2ccccc2)cc1)OCC1CCCCO1 (racemic) | > 10 | 34 | 
O=C(CCc1ccc(Cc2ccccc2)cc1)OCC1CCCCO1 (racemic) |  | < 10 | 
O=C(CCCCc1ccc(-c2ccccc2)cc1)OCC1CO1 (racemic) | 6.6 |  | Imax [3]: 87%; IC50 [4]: 4.6 µM; IC50 [5]: 2.6 µM
O=C(/C=C/Cc1ccc(-c2ccccc2)cc1)OCC1CCCCO1 (racemic) | > 10 | 49 | 
O=C(Cc1ccc(Cc2ccccc2)cc1)OC(CO)CO |  | < 10 | IC50 [4]: 0.7 µM; IC50 [5]: > 100 µM; inhibition [6]: 49%
O=C(CCCCCCc1ccc(-c2ccccc2)cc1)OCC1CCCCO1 (racemic) | > 10 | 37 | Imax [7]: 83%
O=C(Cc1ccc(Cc2ccccc2)cc1)OC[C@H]1CO1 | 2.4 |  | inhibition [8]: inactive; inhibition [9]: inactive; inhibition [10]: inactive; inhibition [11]: inactive; inhibition [12]: inactive; inhibition [13]: inactive; Ki [14]: 40 µM
O=C(CCCCCc1ccc(-c2ccccc2)cc1)OC(CO)CO | 7.5 |  | 
O=C(/C=C/c1ccc(-c2ccccc2)cc1)OCC1CO1 (racemic) | 5.1 |  | Imax [7]: 73%
O=C(Cc1ccc(Cc2ccccc2)cc1)OCC1CO1 (racemic) | 16 |  | 

Compound | IC50 [1] [µM] | inhibition [2] [%] | other results
O=C(C/C=C/c1ccc(-c2ccccc2)cc1)OCC1CCCCO1 (racemic) | > 10 | 12 | 
O=C(/C=C/c1ccc(-c2ccccc2)cc1)OCC1CCCCO1 (racemic) | 0.76 |  | Imax [2]: 90%; inhibition [7]: 37%
CCCCC/C=C\C/C=C\C/C=C\C/C=C\CCCC(=O)OCC1CCCCO1 (stereo not given) |  |  | IC50 [5]: 5.6 µM
O=C(CCc1ccc(Cc2ccccc2)cc1)OCC1CO1 (racemic) |  | < 10 | Imax [3]: 72%
O=C(Cc1ccc(Cc2ccccc2)cc1)OC[C@@H]1CO1 |  | < 10 | 
O=C(Cc1ccc(-c2ccccc2)cc1)OCC1CO1 (racemic) |  | < 10 | 
O=C(CCc1ccc(-c2ccccc2)cc1)OCC1CO1 (racemic) | > 10 | 22 | 
O=C(CCCCCc1ccc(-c2ccccc2)cc1)OC[C@@H]1CO1 | > 10 | 45 | Imax [3]: 92%; Imax [7]: > 95%
O=C(Cc1ccc(-c2ccccc2)cc1)OCC1CCCCO1 (racemic) | > 10 | 21 | 
O=C(OCC1CCCCO1)c1ccc(CCc2ccccc2)cc1 (racemic) |  | < 10 | 
O=C(CCCc1ccc(Cc2ccccc2)cc1)OCC1CCCCO1 (racemic) | > 10 | 14 | Imax [7]: 72%
O=C(Oc1ccc([N+](=O)[O-])cc1)N1CCC(C(O)(c2ccc3c(c2)OCO3)c2ccc3c(c2)OCO3)CC1 |  |  | inhibition [15]: Active
O=C(CCCCCc1ccc(-c2ccccc2)cc1)OCC1CO1 (racemic) | 4.1 |  | Imax [3]: 89%; inhibition [8]: inactive; inhibition [9]: inactive; inhibition [16]: Active; inhibition [17]: Active; inhibition [18]: Active; inhibition [19]: Active; Kic [20]: 8 µM
O=C(Cc1ccc(Cc2ccccc2)cc1)OCC1CCCCO1 (racemic) |  | < 10 | Imax [7]: 96%; IC50 [4]: 6.8 µM; IC50 [5]: > 100 µM; inhibition [6]: 25%
O=C(CCCCCc1ccc(-c2ccccc2)cc1)OC[C@H]1CO1 | > 10 | 33 | Imax [3]: 91%
O=C(CCCCCCc1ccc(-c2ccccc2)cc1)OCC1CO1 (racemic) | > 10 | 11 | 
